Assay results from ChEMBL document CHEMBL1177643, “Synthesis, DNA-binding ability and anticancer activity of benzothiazole/benzoxazole-pyrrolo[2,1-c][1,4]benzodiazepine conjugates” (Bioorg Med Chem, 2010).
Where “and” joins values, the source holds several entries; their conditions need not be identical. Identical values can stand only once.

What was measured:
Calf thymus DNA = assay: Binding affinity to calf thymus duplex-form DNA assessed as cleavage of pBR322 after 16 hrs by restriction endonuclease digestion assay in presence of BamHI; assay type: nucleic-acid assay; conditions: Bos taurus
Procedure, shortened: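 pBR322 DNA (500 ng) preincubated with compound (5–30 μM) 16 h at 37 °C, then digested with BamHI (20 U) 1 h at 37 °C. Products run on 1% agarose in Tris–acetate EDTA, 80 V, 2 h. Read-out was ethidium bromide staining under UV, with an undigested and a fully digested control.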

HL-60 = assay: Growth inhibition of human HL-60(TB) cells after 48 hrs by sulforhodamine B assay; assay type: functional; conditions: HL-60, 48 h
Procedure, shortened: (§1)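 Panel of 60 human cancer cell lines; for each compound, dose–response curves per cell line measured at a minimum of five concentrations at 10-fold dilutions. Cells exposed continuously to drug for 48 h, and growth was read out by sulforhodamine B staining.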

EKVX = assay: Growth inhibition of human EKVX cells after 48 hrs by sulforhodamine B assay; assay type: functional
Procedure, shortened: (§2)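 Dose–response in each cell line over at least five concentrations at 10-fold dilutions, with 48 h continuous exposure and sulforhodamine B read-out.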

NCI-H226 = assay: Growth inhibition of human NCI-H226 cells after 48 hrs by sulforhodamine B assay; assay type: functional; conditions: NCI-H226, 48 h; procedure, shortened: as §1
NCI-H23 = assay: Growth inhibition of human NCI-H23 cells after 48 hrs by sulforhodamine B assay; assay type: functional; conditions: NCI-H23, 48 h; procedure, shortened: as §1
HT-29 [1] = assay: Growth inhibition of human HT-29 cells after 48 hrs by sulforhodamine B assay; assay type: functional; conditions: HT-29, 48 h; procedure, shortened: as §1
SF-539 = assay: Growth inhibition of human SF539 cells after 48 hrs by sulforhodamine B assay; assay type: functional; conditions: SF-539, 48 h; procedure, shortened: as §1
Malme-3M = assay: Growth inhibition of human MALME-3M cells after 48 hrs by sulforhodamine B assay; assay type: functional; procedure, shortened: as §1
SK-MEL-2 = assay: Growth inhibition of human SK-MEL-2 cells after 48 hrs by sulforhodamine B assay; assay type: functional; conditions: SK-MEL-2, 48 h; procedure, shortened: as §1
SK-MEL-28 = assay: Growth inhibition of human SK-MEL-28 cells after 48 hrs by sulforhodamine B assay; assay type: functional; conditions: SK-MEL-28, 48 h; procedure, shortened: as §1
IGROV-1 = assay: Growth inhibition of human IGROV1 cells after 48 hrs by sulforhodamine B assay; assay type: functional; conditions: IGROV-1, 48 h; procedure, shortened: as §1
OVCAR-3 = assay: Growth inhibition of human OVCAR-3 cells after 48 hrs by sulforhodamine B assay; assay type: functional; conditions: OVCAR-3, 48 h; procedure, shortened: as §1
SK-OV-3 = assay: Growth inhibition of human SKOV3 cells after 48 hrs by sulforhodamine B assay; assay type: functional; conditions: SK-OV-3, 48 h; procedure, shortened: as §1
786-0 = assay: Growth inhibition of human 786-0 cells after 48 hrs by sulforhodamine B assay; assay type: functional; conditions: 786-0, 48 h; procedure, shortened: as §2
CAKI-1 = assay: Growth inhibition of human Caki1 cells after 48 hrs by sulforhodamine B assay; assay type: functional; conditions: CAKI-1, 48 h; procedure, shortened: as §2
SN12C = assay: Growth inhibition of human SN12C cells after 48 hrs by sulforhodamine B assay; assay type: functional; procedure, shortened: as §1
TK-10 = assay: Growth inhibition of human TK10 cells after 48 hrs by sulforhodamine B assay; assay type: functional; conditions: TK-10, 48 h; procedure, shortened: as §1
PC-3 = assay: Growth inhibition of human PC3 cells after 48 hrs by sulforhodamine B assay; assay type: functional; conditions: PC-3, 48 h; procedure, shortened: as §1
DU-145 = assay: Growth inhibition of human DU145 cells after 48 hrs by sulforhodamine B assay; assay type: functional; conditions: DU-145, 48 h; procedure, shortened: as §2
NCI/ADR-RES = assay: Growth inhibition of human NCI/ADR-RES cells after 48 hrs by sulforhodamine B assay; assay type: functional; procedure, shortened: as §1
Hs-578T = assay: Growth inhibition of human Hs 578T cells after 48 hrs by sulforhodamine B assay; assay type: functional; procedure, shortened: as §1
A-375 [2] = assay: Induction of apoptosis in human A375 cells at 2 uM; assay type: functional, cell-based
Procedure, shortened: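 A375 melanoma cells (5 × 10⁵ per 60 mm dish) grown 24 h, then exposed to 2 μM compound (final) for 24 h; DMSO-treated cells as control. Cells harvested with trypsin–EDTA, fixed in ice-cold 70% ethanol, treated with RNase A, and stained with propidium iodide. DNA content of 20,000 events read by flow cytometry; sub-G1 (G0) area taken as apoptotic.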

A-375 [3] = assay: Cell cycle arrest in human A375 cells assessed as accumulation at G1 phase at 0.5 uM after 24 hrs using propidium iodide staining by flow cytometry; assay type: functional
Procedure, shortened: (§3)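 A375 cells (5×10^5) grown 24 h, then exposed to compound 24 h (DMSO control). Trypsin–EDTA harvest, fixed in ice-cold 70% ethanol at 4 °C 30 min, RNase A 37 °C 30 min, propidium iodide staining. DNA content measured by flow cytometry on 20,000 events, gated as sub-G1/G0, G1, S and G2/M.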

A-375 [4] = assay: Cell cycle arrest in human A375 cells assessed as accumulation at G2/M phase at 0.5 uM after 24 hrs using propidium iodide staining by flow cytometry; assay type: functional; procedure, shortened: as §3
A-375 [5] = assay: Cell cycle arrest in human A375 cells assessed as accumulation at G0 phase at 1 uM after 24 hrs using propidium iodide staining by flow cytometry; assay type: functional; procedure, shortened: as §3
A-375 [6] = assay: Cell cycle arrest in human A375 cells assessed as accumulation at S phase at 1 uM after 24 hrs using propidium iodide staining by flow cytometry; assay type: functional; procedure, shortened: as §3
HT-29 [7] = assay: Antitumor activity against human HT-29 cells xenografted in SCID mouse assessed as reduction tumor volume at 15 mg/kg, ip measured on day 1; assay type: functional; conditions: route intraperitoneal
Procedure, shortened: (§4)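 HT29 xenografts in scid mice; dosing ip on days 1, 5 and 9 (q4d), 5 or 10 mg/kg per dose (total 15 or 30 mg/kg); vehicle control group. Tumour volume, body weight and toxicity followed for 35 days. Relative tumour volume = volume on given day / volume on day 1; T/C = mean RTV treated / mean RTV control.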

HT-29 [8] = assay: Antitumor activity against human HT-29 cells xenografted in SCID mouse assessed as reduction tumor volume at 15 mg/kg, ip measured on day 5; assay type: functional; conditions: route intraperitoneal; procedure, shortened: as §4
HT-29 [9] = assay: Antitumor activity against human HT-29 cells xenografted in SCID mouse assessed as reduction tumor volume at 30 mg/kg, ip measured on day 14; assay type: functional; conditions: route intraperitoneal; procedure, shortened: as §4
HT-29 [10] = assay: Antitumor activity against human HT-29 cells xenografted in SCID mouse assessed as reduction tumor volume at 15 mg/kg, ip measured on day 17; assay type: functional; conditions: route intraperitoneal; procedure, shortened: as §4
HT-29 [11] = assay: Antitumor activity against human HT-29 cells xenografted in SCID mouse assessed as reduction tumor volume at 30 mg/kg, ip measured on day 17; assay type: functional; conditions: route intraperitoneal; procedure, shortened: as §4
HT-29 [12] = assay: Antitumor activity against human HT-29 cells xenografted in SCID mouse assessed as reduction tumor volume at 15 mg/kg, ip measured on day 21; assay type: functional; conditions: route intraperitoneal; procedure, shortened: as §4
HT-29 [13] = assay: Antitumor activity against human HT-29 cells xenografted in SCID mouse assessed as reduction tumor volume at 30 mg/kg, ip measured on day 21; assay type: functional; conditions: route intraperitoneal; procedure, shortened: as §4
HT-29 [14] = assay: Antitumor activity against human HT-29 cells xenografted in SCID mouse assessed as reduction tumor volume at 15 mg/kg, ip measured on day 25; assay type: functional; conditions: route intraperitoneal; procedure, shortened: as §4
HT-29 [15] = assay: Antitumor activity against human HT-29 cells xenografted in SCID mouse assessed as reduction tumor volume at 15 mg/kg, ip measured on day 28; assay type: functional; conditions: route intraperitoneal; procedure, shortened: as §4
HT-29 [16] = assay: Antitumor activity against human HT-29 cells xenografted in SCID mouse assessed as reduction tumor volume at 30 mg/kg, ip measured on day 28; assay type: functional; conditions: route intraperitoneal; procedure, shortened: as §4

`COc1cc(-c2nc3ccccc3s2)ccc1OCCCCCOc1cc2c(cc1OC)C(=O)N1CCC[C@H]1C=N2` was tested, and the Activity (Calf thymus DNA) was “Dose-dependent effect”, the GI50 (HL-60) was 33.1 nM and the GI50 (EKVX) was 204 nM. It also gave a GI50 (NCI-H226) of 214 nM, a GI50 (NCI-H23) of 61.7 nM and a GI50 (HT-29 [1]) of 40.7 nM. For the same molecule, the GI50 (SF-539) was 39.8 nM, the GI50 (Malme-3M) was 145 nM and the GI50 (SK-MEL-2) was 178 nM. For the same molecule, the GI50 (SK-MEL-28) was 331 nM, the GI50 (IGROV-1) was 347 nM and the GI50 (OVCAR-3) was 97.7 nM. For the same molecule, the GI50 (SK-OV-3) was 178 nM, the GI50 (786-0) was 27.5 nM and the GI50 (CAKI-1) was 117 nM. It also gave a GI50 (SN12C) of 200 nM, a GI50 (TK-10) of 331 nM and a GI50 (PC-3) of 41.7 nM. It also gave a GI50 (DU-145) of 33.9 nM, a GI50 (NCI/ADR-RES) of 269 nM and a GI50 (Hs-578T) of 141 nM. For the same molecule, the Activity (A-375 [2]) was “Dose-dependent effect”, the Activity (A-375 [3]) was 64.95% and the Activity (A-375 [4]) was 15.96%. It also gave an Activity (A-375 [5]) of 2.7%, an Activity (A-375 [6]) of 15.42% and a T/C (HT-29 [7]) of 1%. For the same molecule, the T/C (HT-29 [8]) was 0.65% and 0.62%, the T/C (HT-29 [9]) was 0.66% and the T/C (HT-29 [10]) was 0.65% and 0.28%. The T/C (HT-29 [11]) was 0.81%, the T/C (HT-29 [12]) was 0.65% and 0.2% and the T/C (HT-29 [13]) was 0.58%. For the same molecule, the T/C (HT-29 [14]) was 0.72% and 0.2%, the T/C (HT-29 [15]) was 0.73% and 0.18% and the T/C (HT-29 [16]) was 0.75%.
`COc1cc2c(cc1OCCCCC(=O)Nc1ccc(-c3nc4ccccc4s3)cc1)N=C[C@@H]1CCCN1C2=O` was tested, and the GI50 (HL-60) was 1780 nM, the GI50 (EKVX) was 2450 nM and the GI50 (NCI-H226) was 2880 nM. The GI50 (HT-29 [1]) was 2140 nM, the GI50 (SF-539) was 1580 nM and the GI50 (Malme-3M) was 1910 nM. The GI50 (SK-MEL-2) was 1950 nM, the GI50 (SK-MEL-28) was 2240 nM and the GI50 (IGROV-1) was 692 nM. For the same molecule, the GI50 (OVCAR-3) was 1860 nM, the GI50 (SK-OV-3) was 4470 nM and the GI50 (786-0) was 1550 nM. The GI50 (CAKI-1) was 2190 nM, the GI50 (SN12C) was 2820 nM and the GI50 (TK-10) was 3240 nM. For the same molecule, the GI50 (PC-3) was 2040 nM, the GI50 (NCI/ADR-RES) was 11000 nM and the GI50 (Hs-578T) was 2750 nM.
In the case of `COc1cc(-c2nc3ccccc3s2)ccc1OCCCCOc1cc2c(cc1OC)C(=O)N1CCC[C@H]1C=N2`, the Activity (Calf thymus DNA) was “Dose-dependent effect”, the GI50 (HL-60) was 513 nM and the GI50 (EKVX) was 1740 nM. For the same molecule, the GI50 (NCI-H226) was 2400 nM, the GI50 (NCI-H23) was 1480 nM and the GI50 (HT-29 [1]) was 537 nM. For the same molecule, the GI50 (SF-539) was 537 nM, the GI50 (Malme-3M) was 1550 nM and the GI50 (SK-MEL-2) was 1230 nM. For the same molecule, the GI50 (SK-MEL-28) was 2140 nM, the GI50 (IGROV-1) was 3090 nM and the GI50 (OVCAR-3) was 724 nM. The GI50 (SK-OV-3) was 2400 nM, the GI50 (786-0) was 891 nM and the GI50 (CAKI-1) was 575 nM. The GI50 (SN12C) was 955 nM, the GI50 (TK-10) was 1510 nM and the GI50 (PC-3) was 407 nM. For the same molecule, the GI50 (DU-145) was 302 nM, the GI50 (NCI/ADR-RES) was 1910 nM and the GI50 (Hs-578T) was 1020 nM.
